For 73 molecules, B-score results are on record in PubChem BioAssay AID2648 (Johns Hopkins Ion Channel Center, 2010).

About 1,100 (0.35%) of roughly 310,000 compounds were called active.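 How the source made its calls: active means fluorescence ratio B-score, a plate-corrected score, at least three library SD, with initial intensity B-score within 5 SD; inactive means the rest.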 The entries come from a sample that favours actives as a whole.

For the test, the target named is Potassium voltage-gated channel subfamily KQT member 1 (Homo sapiens) (UniProt P51787). Nature of the test: potentiators or activators of KCNQ1 channel, primary screen, cell-based, thallium flux, high-throughput (AID 2648). The note with it: CHO-K1 KCNQ1, thallium flux FluxOR fluorescence, at 10 µM; hits give high values. Put shortly: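 Assay system: CHO-K1 cells stably expressing KCNQ1. Medium: assay buffer for compound exposure, DMSO matched across wells. Timing: 37 °C overnight plating, 90-min dark dye load, 20-min compound pretreatment. Signal: kinetic FluxOR fluorescence, 10 s baseline plus 110 s post-stimulus.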
Chain of Potassium voltage-gated channel subfamily KQT member 1 (Homo sapiens) (P51787 whole entry, looked up): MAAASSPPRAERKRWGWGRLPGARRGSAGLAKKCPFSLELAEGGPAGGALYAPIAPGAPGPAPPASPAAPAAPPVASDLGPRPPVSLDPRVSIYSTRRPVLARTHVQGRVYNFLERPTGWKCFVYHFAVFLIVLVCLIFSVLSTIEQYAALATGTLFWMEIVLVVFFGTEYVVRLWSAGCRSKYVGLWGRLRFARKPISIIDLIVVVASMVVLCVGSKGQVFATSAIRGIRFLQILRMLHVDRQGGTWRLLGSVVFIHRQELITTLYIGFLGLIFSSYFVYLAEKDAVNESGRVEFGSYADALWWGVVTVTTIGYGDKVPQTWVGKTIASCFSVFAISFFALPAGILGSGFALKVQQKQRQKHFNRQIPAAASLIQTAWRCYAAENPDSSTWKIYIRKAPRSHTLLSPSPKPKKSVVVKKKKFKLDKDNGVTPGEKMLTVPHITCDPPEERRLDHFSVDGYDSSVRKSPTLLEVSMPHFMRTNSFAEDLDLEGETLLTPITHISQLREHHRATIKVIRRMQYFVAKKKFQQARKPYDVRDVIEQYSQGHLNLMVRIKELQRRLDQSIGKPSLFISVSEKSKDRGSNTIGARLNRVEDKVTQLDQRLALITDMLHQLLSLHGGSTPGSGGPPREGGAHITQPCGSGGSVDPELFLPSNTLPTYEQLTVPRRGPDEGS
On to `N#Cc1nc(N)nc(N(c2ccccc2)c2ccccc2)n1`, for which the B-score entry was “inactive”.

In the case of `C/C(Cl)=C\Cn1c(Nc2cccc(C)c2)nc2c1c(=O)n(C)c(=O)n2C`, the B-score result was “inactive”.

In the case of `Cc1ccc(C)c(NC(=O)C(OC(=O)c2ccc(C)s2)c2ccccc2)c1` (stereo not drawn), the B-score result was “inactive”.

Regarding `Cc1ccc(/C=N/NC(=O)c2cc3ccccc3cc2O)o1`, the B-score is 41 (active).

As to `NNc1nc2c(Cl)cccc2s1`, the B-score result is “inactive”.

`O=C(NNC(=S)NC1CCCCC1)c1ccccc1Cl`: the B-score entry is “inactive”.

Turning to `CCc1[nH]nc(C(=O)N2CCCC(CNS(=O)(=O)c3cccs3)C2)c1C` (stereo not drawn), the B-score result was “inactive”.

As for `NC(=O)c1c(Nc2nc3c(F)cccc3s2)sc2c1CCCC2`, the B-score entry is “inactive”.

For the molecule `Cc1cc(Nc2cc(N3CCN(C)CC3)nc(Sc3ccc(NC(=O)C4CC4)cc3)n2)n[nH]1`, the B-score is 7 (active).

Consider `COc1ccccc1OCc1nc2ccccc2s1`, for which the B-score result is “inactive”.

Regarding `O=c1c(-c2cccc(Cl)c2)c[nH]n1-c1ccccc1`, the B-score entry was “inactive”.

`O=C(C1=C(O)C(=O)N(CCOCCO)C1c1ccccn1)c1cccs1` (stereo not drawn): the B-score result was “inactive”.

As to `Cc1cccc(-n2c(C)cc(/C=N\NC(=O)c3cccs3)c2C)c1`, the B-score result was “inactive”.

As for `Cc1ccc(NC(=O)c2cc3ccccc3o2)cc1`, the B-score entry is “inactive”.

`Cc1c(C(=O)NC(C)C2CC3CCC2C3)cccc1[N+](=O)[O-]` (stereo not drawn): the B-score entry is “inactive”.

Regarding `Cc1cccc(NC(=O)c2cccnc2Cl)n1`, the B-score entry is “inactive”.

On to `CCOc1cc(C)c(S(=O)(=O)NCc2ccccn2)cc1C`, for which the B-score entry is “inactive”.

Turning to `N#CCc1ccc(OC(=O)c2cccnc2)cc1`, the B-score result is “inactive”.

On to `CCOC(=O)c1ccc(Nc2cc3ccccc3c(=O)[nH]2)cc1`, for which the B-score entry is “inactive”.

As to `CCOc1ccc(N(CC)S(=O)(=O)c2cccc3nsnc23)cc1`, the B-score result is “inactive”.

In the case of `COc1ccc(C(=O)n2nc(-c3ccc(C)cc3)nc2N)cc1OC`, the B-score result is “inactive”.

For the molecule `CC(C)c1ccc2c(c1)c(SC(C)(C)C)c(CC(C)(C)C(=O)O)n2Cc1ccc(Cl)cc1`, the B-score was 44 (active).

Consider `O=C(Nc1nnc(-c2ccc(Cl)cc2)o1)c1ccccc1Br`, for which the B-score is 8 (active).

Regarding `CCOC(=O)C1=C(C)Nc2sc(C(=O)c3ccc(Br)cc3)c(N)c2C1c1ccc(C(=O)OC)cc1` (stereo not drawn), the B-score entry is “inactive”.

`O=C(CSc1nccc(=O)[nH]1)Nc1ccc(N2CCOCC2)c(Cl)c1`: the B-score result is “inactive”.

As to `Nc1ncnc(Nc2cccc(Cl)c2Cl)n1`, the B-score entry was “inactive”.

As to `CC1CCN(S(=O)(=O)c2ccc(NC(=O)C3CC(=O)N(c4ccccc4)C3)cc2)CC1` (stereo not drawn), the B-score result is “inactive”.

`CCOc1ccc(Br)cc1S(=O)(=O)Nc1cccc(S(=O)(=O)N(CC)CC)c1`: the B-score result was “inactive”.

Take `Cc1sc2ncnc(N3CCC(C(=O)Nc4nc5ccc(Cl)cc5s4)CC3)c2c1C`: the B-score entry is “inactive”.

For `CCOC(=O)c1c(NC(=O)C2(C)Cc3ccccc3C(=O)O2)sc2c1CCCC2` (stereo not drawn), the B-score result was “inactive”.

As for `Cc1cc(C)nc(N2CCC(C(=O)Nc3ccc4c(c3)OCCO4)CC2)n1`, the B-score result is “inactive”.

For the molecule `COCCNC(=O)CN1C(=O)CSc2ncccc21`, the B-score result is “inactive”.

On to `CN(C(=O)c1c(Cl)cnn1C)C12CC3CC(CC(C3)C1)C2`, for which the B-score result is “inactive”.

As to `CCN(CC)CCn1c(=S)[nH]c2ncccc2c1=O`, the B-score entry was “inactive”.

Regarding `CCC1(C)Cc2c(sc3nc(SC)[nH]c(=O)c23)CO1` (stereo not drawn), the B-score entry was “inactive”.

Turning to `Cc1sc(NC(=O)C2=COCCO2)c(C#N)c1C`, the B-score entry was “inactive”.

For the molecule `COCC(=O)N1CCc2ccc(NC(=O)c3ccccc3Cl)cc2C1`, the B-score result is “inactive”.

Turning to `Oc1ccc2ccccc2c1N=Nc1nccs1`, the B-score was 21 (active).

As to `COc1cccc2sc(NNC(=O)c3nc4ccccc4s3)nc12`, the B-score is 28 (active).

For `O=C(COC(=O)c1ccccc1Br)Nc1nnc(-c2ccccc2)o1`, the B-score result was “inactive”.

For the molecule `Cc1c(N=Nc2ccc(N(C)C)cc2)c(=O)n(-c2ccccc2)n1C`, the B-score entry is “inactive”.

As for `Cc1cccc(C(=O)NC(=S)N(C)C2CCCCC2)c1`, the B-score is 16 (active).

With `COP1(=O)C[C@@H](O)[C@@H](O)[C@@H](COCc2ccccc2)O1` (stereo partly drawn), the B-score entry is “inactive”.

As to `COc1ccc(C(=O)C2CCCN(C(=O)c3cnsn3)C2)c(C)c1` (stereo not drawn), the B-score entry is “inactive”.

Take `COC(=O)c1ccccc1NC(=O)C1CCN(S(=O)(=O)c2cc(OC)ccc2OC)CC1`: the B-score result was “inactive”.

As for `O=C(N/N=C\c1cc2c(cc1Cl)OCO2)c1ccc(Br)s1`, the B-score result is “inactive”.

For the molecule `c1ccc(-c2cc3c(NCC4COc5ccccc5O4)ncnc3s2)cc1` (stereo not drawn), the B-score result is “inactive”.

Turning to `COC(=O)c1sccc1NC(=O)CSc1ccccc1NS(=O)(=O)c1cc(Cl)ccc1Cl`, the B-score is 12 (active).

For the molecule `CCCCC(=O)Nc1ccc2c(c1)C(=O)NC2=O`, the B-score result was “inactive”.

Turning to `CCC1(C)Cc2c(sc3nc4n(c(=O)c23)CCCS4)CO1` (stereo not drawn), the B-score result is “inactive”.

For `O=C(Nc1ccccc1)c1cc2ccccc2[nH]1`, the B-score result was “inactive”.

Regarding `COc1ccc(CC(=O)n2nc(-c3cccnc3)nc2N)cc1`, the B-score entry was “inactive”.

Take `O=C(c1cccs1)n1nc(NCc2ccccc2)nc1NCc1ccccc1`: the B-score result is “inactive”.

On to `CCCc1noc2c1/C(=N\O)CCC2`, for which the B-score result is “inactive”.

Regarding `CC(OC(=O)C1CC(=O)N(Cc2ccccc2)C1)C(=O)Nc1ccccc1[N+](=O)[O-]` (stereo not drawn), the B-score entry was “inactive”.

In the case of `CCc1ccc(Oc2coc3cc(O)ccc3c2=O)cc1`, the B-score entry was “inactive”.

In the case of `Cc1[nH][nH]c(=O)c1C(c1ccc(-c2ccc(Cl)cc2)o1)c1c(C)[nH][nH]c1=O`, the B-score was 25 (active).

For `COc1ccc(C(=O)NNC(=S)NC(=O)c2ccccc2)cc1`, the B-score was 10 (active).

Regarding `CCCCn1c(=S)[nH]c2ncccc2c1=O`, the B-score is 10 (active).

With `O=S(=O)(ON(c1ccccc1)S(=O)(=O)c1ccccc1)c1ccccc1`, the B-score result was “inactive”.

As for `COc1ccc(NC(=O)C(=O)NCC(c2ccco2)N2CCc3ccccc3C2)cc1` (stereo not drawn), the B-score result is “inactive”.

Regarding `CCOC(=O)CN(C(=O)COc1nc(-c2ccccc2)cc(C)c1C#N)c1ccc(F)cc1`, the B-score result is “inactive”.

As for `CCCc1nc2sc3c(c2c(=O)n1NC(=O)CCCl)CCCC3`, the B-score result is “inactive”.

For `Cc1cc2occ(CC(=O)NNC(=O)c3ccccc3F)c2cc1C`, the B-score entry is “inactive”.

Turning to `Fc1cc(F)c2nc(Nc3nc4c(F)cccc4s3)sc2c1`, the B-score was 37 (active).

For the molecule `CCCC(=O)n1nc(-c2ccccc2)nc1N`, the B-score is 20 (active).

As to `COc1ccc(C(=O)NC(=S)NNC(=O)c2c(-c3ccccc3)noc2C)cc1`, the B-score entry is “inactive”.

With `S=C(NCC1COc2ccccc2O1)Nc1ccc(Br)cc1` (stereo not drawn), the B-score entry is “inactive”.

As for `COc1ccc(/C=C2\SC(=N)N(c3ccc(F)cc3)C2=O)cc1`, the B-score entry is “inactive”.

As for `CC(Oc1cccc(Cl)c1)C(=O)Nc1ccc(S(=O)(=O)Nc2ncccn2)cc1` (stereo not drawn), the B-score entry was “inactive”.

`CN(C)c1nc(=Nc2cccc(Cl)c2)ss1`: the B-score was 12 (active).

Regarding `Cn1nnnc1-c1cc(Cl)cc(Cl)c1`, the B-score entry was “inactive”.

On to `CCCCNC(=O)CCn1c(=S)[nH]c2cc3c(cc2c1=O)OCO3`, for which the B-score result was “inactive”.
